Data taken from ChEMBL document CHEMBL4004812, “Semisynthesis of (-)-Rutamarin Derivatives and Their Inhibitory Activity on Epstein-Barr Virus Lytic Replication” (J Nat Prod, 2017).
The source made the active and inactive calls. The calls are words filed in the database; no cut-off is given here.

Experiments:
Human gammaherpesvirus 4 = assay: Inhibition of TPA/sodium butyrate-induced EBV lytic DNA replication in human P3HR1 cells incubated for 48 hrs post TPA/sodium butyrate induction by real-time PCR method; format: functional, cell-based; details: for IC50: human gammaherpesvirus 4, P3HR-1, 48 h
In short: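 P3HR-1 cells were induced with TPA (20 ng/mL) plus sodium butyrate (0.3 mM) and given varied compound concentrations 3 h later. Total cellular DNA was purified 48 h postinduction. EBV DNA content was taken as (induced − noninduced) over the same difference in untreated cells, and IC50 was derived from the dose-response curve.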

[1] = (§1) Cytotoxicity against human P3HR1 cells assessed as decrease in cell viability after 2 days by trypan blue staining-based light microscopic method; parameters: species or system P3HR-1; details: P3HR1 cells
In short: (§2)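 EBV-positive Burkitt's lymphoma P3HR-1 (clone 16) cells were grown in RPMI 1640 with 10% FBS, streptomycin and penicillin. They were exposed to the compounds, and viable cells were counted by Trypan blue exclusion under a light microscope 2 days post-treatment. Viability was expressed relative to untreated control cells, and CC50 was fitted from dose-response curves.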

[2] = Selectivity index, ratio of CC50 for human P3HR1 cells to IC50 for TPA/sodium butyrate-induced EBV lytic DNA replication
In short: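 SI = CC50/IC50. CC50 came from Trypan blue viability counts 2 days after treatment. IC50 came from EBV DNA content 48 h after TPA/butyrate induction of P3HR-1 cells, with compound added at 3 h.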

P3HR-1 [3] = assay: as §1; details: p3hr-1, 48 h; in short: as §2
P3HR-1 [4] = assay: Cytotoxicity against human P3HR1 cells assessed as decrease in cell viability at 10 uM after 2 days by trypan blue staining-based light microscopic method; details: p3hr-1, 48 h; in short: as §2

IC50 (Human gammaherpesvirus 4) | SMILES | CC50 at 48 h [1] | Ratio CC50/IC50 [2] | inhibition (Human gammaherpesvirus 4) | other results
0.83 µM | C=CC(C)(C)c1cc2cc3c(cc2oc1=O)O[C@@H](C(C)(C)OC(=O)OCCN1C(=O)c2ccccc2C1=O)C3 | > 100 µM | >120 | – | –
– | C=CC(C)(C)c1cc2cc3c(cc2oc1=O)OC(C(C)(C)OC(=O)OCCc1scnc1C)C3 (stereo not drawn) | – | – | Active | –
– | C=CC(C)(C)c1cc2cc3c(cc2oc1=O)O[C@@H](C(C)(C)OC(=O)CNCC1CCCO1)C3 (stereo partly drawn) | – | – | Active | –
1.5 µM | C=CC(C)(C)c1cc2cc3c(cc2oc1=O)O[C@@H](C(C)(C)OC(=O)OCCc1ccc(CC)cn1)C3 | 1200 µM | 801 | – | –
– | C=CC(C)(C)c1cc2cc3c(cc2oc1=O)O[C@@H](C(C)(C)OC(=O)NCCO)C3 | – | – | Active | –
2 µM | C=CC(C)(C)c1cc2cc3c(cc2oc1=O)O[C@@H](C(C)(C)OC(=O)CNC1CCCC1)C3 | 40.8 µM | > 20 | – | –
– | C=CC(C)(C)c1cc2cc3c(cc2oc1=O)O[C@@H](C(C)(C)OC(=O)CNC)C3 | – | <3 | Active | Activity (P3HR-1 [3]): Toxic
– | C=CC(C)(C)c1cc2cc3c(cc2oc1=O)O[C@@H](C(C)(C)OC(=O)OCCc1ccccc1)C3 | – | – | inactive | Activity (P3HR-1 [3]): Toxic
2.1 µM | C=CC(C)(C)c1cc2cc3c(cc2oc1=O)O[C@@H](C(C)(C)OC(=O)C=C(C)C)C3 | > 100 µM | >47 | – | –
– | C=CC(C)(C)c1cc2cc3c(cc2oc1=O)O[C@@H](C(C)(C)OC(=O)NCCN)C3 | – | – | Active | –
1.4 µM | C=CC(C)(C)c1cc2cc3c(cc2oc1=O)O[C@@H](C(C)(C)OC(=O)NCCc1ccc(F)cc1)C3 | – | – | – | –
– | C=CC(C)(C)c1cc2cc3c(cc2oc1=O)O[C@@H](C(C)(C)OC(=O)OCc1ccccn1)C3 | – | – | Active | –
4.5 µM | C=CC(C)(C)c1cc2cc3c(cc2oc1=O)O[C@@H](C(C)(C)OC(=O)c1ccccc1)C3 | 370 µM | 83 | – | –
– | C=CC(C)(C)c1cc2cc3c(cc2oc1=O)O[C@@H](C(C)(C)OC(=O)CNCC)C3 | – | <3 | Active | Activity (P3HR-1 [3]): Toxic
– | C=CC(C)(C)c1cc2cc3c(cc2oc1=O)O[C@@H](C(C)(C)OC(=O)CCl)C3 | – | – | – | Activity (P3HR-1 [4]): Toxic
13.8 µM | C=CC(C)(C)c1cc2cc3c(cc2oc1=O)O[C@@H](C(C)(C)OC(C)=O)C3 | > 140 µM | >10 | – | –
6.2 µM | C=CC(C)(C)c1cc2cc3c(cc2oc1=O)O[C@@H](C(C)(C)OC(=O)OCCc1ccccn1)C3 | 42.7 µM | 7 | – | –
– | C=CC(C)(C)c1cc2cc3c(cc2oc1=O)O[C@@H](C(C)(C)OC(=O)CNCc1ccco1)C3 | – | – | Active | –
0.32 µM | C=CC(C)(C)c1cc2cc3c(cc2oc1=O)O[C@@H](C(C)(C)OC(=O)OCCc1ccncc1)C3 | 67.6 µM | 211 | – | –
– | C=CC(C)(C)c1cc2cc3c(cc2oc1=O)O[C@@H](C(C)(C)OC(=O)NCCCCN)C3 | – | – | Active | –
7 µM | C=CC(C)(C)c1cc2cc3c(cc2oc1=O)O[C@H](C(C)(C)OC(C)=O)C3 | > 150 µM | >21 | – | –
– | C=CC(C)(C)c1cc2cc3c(cc2oc1=O)O[C@@H](C(C)(C)OC(=O)NCCOC(C)=O)C3 | – | – | Active | –
– | C=CC(C)(C)c1cc2cc3c(cc2oc1=O)O[C@@H](C(C)(C)OC(=O)NCCC#N)C3 | – | – | Active | –
0.76 µM | C=CC(C)(C)c1cc2cc3c(cc2oc1=O)O[C@@H](C(C)(C)OC(=O)CNCCc1ccc(F)cc1)C3 | 42.6 µM | 56 | – | –
– | C=CC(C)(C)c1cc2cc3c(cc2oc1=O)O[C@@H](C(C)(C)OC(=O)CNCCCC)C3 | – | <3 | Active | Activity (P3HR-1 [3]): Toxic

SMILES | IC50 (Human gammaherpesvirus 4) | CC50 at 48 h [1] | Ratio CC50/IC50 [2] | inhibition (Human gammaherpesvirus 4) | other results
C=CC(C)(C)c1cc2cc3c(cc2oc1=O)O[C@@H](C(C)(C)O)C3 | 69.9 µM | – | – | – | –
